Reference: ChEMBL document CHEMBL3272165, “Cycloalkanoindoles. 2. 1-Alkyl-1,2,3,4-tetrahydrocarbazole-1-ethanamines and related compounds. Potential antidepressants” (J Med Chem, 1976)

What was measured:
Mus musculus = experiment: Antidepressant activity in ip dosed mouse assessed as prevention of reserpine-induced ptosis; type: functional
Outline: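 Mice dosed ip with test compound; reserpine given to induce ptosis (adapted Petersen et al. method). The percentage of mice with ptosis prevented was recorded. ED50 (mg/kg) derived by the Finney method.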

[1] = Acute toxicity in ip dosed albino mouse assessed as mortality measured for 5 days; type: organism-based; conditions: in vivo
Outline: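 Graded intraperitoneal doses, five animals per group; approximate LD50 estimated from mortality recorded over the 5 days after dosing.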

Rattus norvegicus = experiment: Antidepressant activity in ip dosed rat assessed as prevention of tetrabenazine-induced ptosis; type: functional
Outline: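 Rats dosed ip; tetrabenazine used to induce ptosis (modified Giurgea et al. method). ED50 (mg/kg) derived by the Finney method from prevention of ptosis.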

| SMILES | ED50 (Mus musculus) | LD50 at 120 h [1] | ED50 (Rattus norvegicus) |
| --- | --- | --- | --- |
| Br.CCn1c2c(c3ccccc31)CCCC2(CC)CCN(C)C (centres undefined) | 0.7 mg/kg | 175 mg/kg | – |
| CCn1c2c(c3cc(Cl)ccc31)CCCC2(C)CCN(C)C.Cl (centres undefined) | 0.19 mg/kg | – | – |
| CCc1cccc2c3c(n(CC)c12)C(C)(CCN(C)C)CCC3.O=C(O)/C=C/C(=O)O (centres undefined) | 19 mg/kg | – | – |
| CN(C)CCC1(C)CCCc2c1n(C)c1ccccc21.Cl (centres undefined) | 0.8 mg/kg | 125 mg/kg | – |
| CCCn1c2c(c3ccccc31)CCCC2(C)CCN(C)C.Cl (centres undefined) | 0.4 mg/kg | 125 mg/kg | – |
| CCn1c2c(c3ccccc31)CCCC2(C)CCN(C)C.Cl (centres undefined) | 0.12 mg/kg | 125 mg/kg | 3.3 mg/kg |
| CCn1c2c(c3ccccc31)CCCC2(C)CCNC.Cl (centres undefined) | 1.6 mg/kg | 125 mg/kg | – |
| CN(C)CCC1CCCc2c1n(C)c1ccccc21.Cl (centres undefined) | 5 mg/kg | 125 mg/kg | – |
| CN(C)CC1CCCc2c1[nH]c1ccc(Cl)cc21 (centres undefined) | > 30 mg/kg | – | – |
| Br.CCn1c2c(c3ccccc31)CCC2(C)CCN(C)C (centres undefined) | 0.75 mg/kg | – | – |
| CCn1c2c(c3ccccc31)CCCCC2(C)CCN(C)C.Cl (centres undefined) | 0.27 mg/kg | 85 mg/kg | – |
| CN(C)CCC=C1c2ccccc2CCc2ccccc21 [AMITRIPTYLINE] | 4.7 mg/kg | 94 mg/kg | 37 mg/kg |
| CN(C)CCCN1c2ccccc2CCc2ccccc21 [IMIPRAMINE] | 6 mg/kg | – | 22.6 mg/kg |
